pKi: −log10 of the molar value. Where a SMILES comes first, the peptide text is derived from it. [ ]: non-standard residue; d: D form. Phe(4-NH2) = Nc1ccc(C[C@H](N)C(=O)O)cc1
Tests used:
[1] = target: T1, Type-2 angiotensin II receptor (Homo sapiens) (UniProt P50052); assay: Effect on [3H]thymidine incorporation into PC12 cells expressing AT2 receptors at 1.0 uM; conditions: PC-12
T1 sequence (whole entry): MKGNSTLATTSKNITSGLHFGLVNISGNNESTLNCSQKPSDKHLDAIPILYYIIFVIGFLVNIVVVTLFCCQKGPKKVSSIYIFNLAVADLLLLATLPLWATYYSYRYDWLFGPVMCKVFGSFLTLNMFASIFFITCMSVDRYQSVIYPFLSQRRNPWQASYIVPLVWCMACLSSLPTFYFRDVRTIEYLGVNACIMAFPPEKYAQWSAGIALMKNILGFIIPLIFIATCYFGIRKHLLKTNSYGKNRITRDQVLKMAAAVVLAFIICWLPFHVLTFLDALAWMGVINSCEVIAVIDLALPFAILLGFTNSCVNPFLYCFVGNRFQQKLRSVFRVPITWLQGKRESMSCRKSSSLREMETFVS

[2] = target: T2, Angiotensin II receptor (AT-1) type-1 (Rattus norvegicus, UniProt P29089+P25095); assay: Displacement of [125I]-Ang II from angiotensin II receptor type 1 in rat liver membranes; assay type: cell membranes, Membrane
T2 sequence (P29089 whole entry): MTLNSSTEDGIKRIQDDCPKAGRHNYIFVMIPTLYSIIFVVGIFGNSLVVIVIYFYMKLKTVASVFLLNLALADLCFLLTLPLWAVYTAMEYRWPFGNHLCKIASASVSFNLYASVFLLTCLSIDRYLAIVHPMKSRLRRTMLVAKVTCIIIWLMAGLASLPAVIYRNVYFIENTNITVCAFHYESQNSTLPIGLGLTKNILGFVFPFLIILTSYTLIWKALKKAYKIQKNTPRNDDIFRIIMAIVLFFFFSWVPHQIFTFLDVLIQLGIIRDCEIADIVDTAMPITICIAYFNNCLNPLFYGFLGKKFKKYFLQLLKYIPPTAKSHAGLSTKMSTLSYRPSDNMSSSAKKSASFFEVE
T2 sequence (P25095 whole entry): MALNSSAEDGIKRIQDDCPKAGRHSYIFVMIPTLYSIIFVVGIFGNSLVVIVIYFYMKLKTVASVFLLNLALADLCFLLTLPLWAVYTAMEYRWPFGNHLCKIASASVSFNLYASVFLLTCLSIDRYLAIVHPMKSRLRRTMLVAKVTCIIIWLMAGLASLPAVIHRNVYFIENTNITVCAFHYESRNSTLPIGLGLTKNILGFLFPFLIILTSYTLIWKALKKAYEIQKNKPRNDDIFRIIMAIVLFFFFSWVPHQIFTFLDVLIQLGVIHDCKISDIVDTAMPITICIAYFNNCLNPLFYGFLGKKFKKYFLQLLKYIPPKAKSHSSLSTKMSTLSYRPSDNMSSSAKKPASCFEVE

[3] = tested on: NG108-15; assay: Effect on neurite outgrowth in NG108-15 cells after treatment for 3 days (control 2.26%)
[4] = target: T3, Type-2 angiotensin II receptor (Homo sapiens, UniProt P50052); assay: Displacement of [125I]-Ang II from angiotensin II receptor type 2 in pig uterus myometrium; design: species or system Sus scrofa; conditions: target entry is the homologue from another species
T3 sequence (P50052 whole entry): T1 sequence (whole entry)
Method in brief: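 Porcine uterine myometrial membranes (10 mg tissue equivalent) with 1 µM losartan to block AT1. Tris-HCl pH 7.4 buffer with NaCl, MgCl2, EDTA, 0.2% BSA and peptidase inhibitors. Filtration, γ-counting; nonspecific binding with 1 µM Ang II.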

In the case of Cc1cc(Cn2cnc3c2C[C@@H](C(=O)O)N(C(=O)C(c2ccccc2)c2ccccc2)C3)ccc1N(C)C, the Activity (Counts/minute) [1] was 68700.
CC(C)[C@H](NC(=O)[C@H](CCCN=C(N)N)NC(=O)[C@@H](N)CC(=O)O)C(=O)Nc1cccc2c1N[C@@H](Cc1ccc(O)cc1)C(=O)N(CC(=O)N[C@@H](Cc1c[nH]cn1)C(=O)N1CCC[C@H]1C(=O)N[C@@H](Cc1ccccc1)C(=O)O)C2 gave a Ki [2] greater than 10 µM and an Activity [3] of 9.88%.
Compound CC[C@H](C)[C@H](NC(=O)[C@H](Cc1ccc(O)cc1)NC(=O)[C@@H](NC(=O)[C@H](CCCN=C(N)N)NC(=O)[C@@H](N)CC(=O)O)C(C)C)C(=O)N[C@@H](Cc1ccc(N)cc1)C(=O)N1CCC[C@H]1C(=O)N[C@@H](Cc1ccccc1)C(=O)O (H-DRVYI[Phe(4-NH2)]PF-OH) has a Ki [2] greater than 10 µM.
C[C@H](NC(=O)[C@@H](N)CC(=O)O)C(=O)Nc1cccc2c1N[C@@H](Cc1ccc(O)cc1)C(=O)N(CC(=O)N[C@@H](Cc1c[nH]cn1)C(=O)N1CCC[C@H]1C(=O)N[C@@H](Cc1ccccc1)C(=O)O)C2 showed a Ki [2] greater than 10 µM.
Work on CC[C@@H](C)[C@@H](C(=O)N[C@@H](Cc1c[nH]cn1)C(=O)N1CCC[C@H]1C(=O)N[C@@H](Cc1ccccc1)C(=O)O)N1Cc2cccc(NC(=O)[C@@H](NC(=O)[C@H](CCCN=C(N)N)NC(=O)[C@@H](N)CC(=O)O)C(C)C)c2N[C@@H](Cc2ccc(O)cc2)C1=O yielded a Ki [2] greater than 10 µM.
CC(C)[C@H](NC(=O)[C@H](CCCN=C(N)N)NC(=O)[C@@H](N)CC(=O)O)C(=O)Nc1ccc2c(c1)CN(CC(=O)N[C@@H](Cc1c[nH]cn1)C(=O)N1CCC[C@H]1C(=O)N[C@@H](Cc1ccccc1)C(=O)O)C(=O)[C@H](Cc1ccc(O)cc1)N2 gave a pKi [4] of 8.52, a Ki [2] greater than 10 µM and an Activity [3] of 11.1%. It also gave an Activity (Counts/minute) [1] of 45400.
For NC(N)=NCCC[C@H](NC(=O)[C@@H](N)CC(=O)O)C(=O)Nc1cccc2c1N[C@@H](Cc1ccc(O)cc1)C(=O)N(CC(=O)N[C@@H](Cc1c[nH]cn1)C(=O)N1CCC[C@H]1C(=O)N[C@@H](Cc1ccccc1)C(=O)O)C2, the Ki [2] was greater than 10 µM and the Activity [3] was 9.35%.
NC(N)=NCCC[C@H](NC(=O)[C@@H](N)CC(=O)O)C(=O)Nc1ccc2c(c1)CN(CC(=O)N[C@@H](Cc1c[nH]cn1)C(=O)N1CCC[C@H]1C(=O)N[C@@H](Cc1ccccc1)C(=O)O)C(=O)[C@H](Cc1ccc(O)cc1)N2 gave a Ki [2] greater than 10 µM.
With CC(C)[C@H](NC(=O)[C@H](C)NC(=O)[C@@H](N)CC(=O)O)C(=O)Nc1cccc2c1N[C@@H](Cc1ccc(O)cc1)C(=O)N(CC(=O)N[C@@H](Cc1c[nH]cn1)C(=O)N1CCC[C@H]1C(=O)N[C@@H](Cc1ccccc1)C(=O)O)C2 the Ki [2] was greater than 10 µM.
For CC[C@@H](C)[C@@H](C(=O)N[C@@H](Cc1c[nH]cn1)C(=O)N1CCC[C@H]1C(=O)N[C@@H](Cc1ccccc1)C(=O)O)N1Cc2cccc(NC(=O)[C@H](CCCN=C(N)N)NC(=O)[C@@H](N)CC(=O)O)c2N[C@@H](Cc2ccc(O)cc2)C1=O, the Ki [2] was greater than 10 µM.
